Hits are enriched below; roughly 2.9% of the tested compounds scored in any of these assays.
PAD4 FP inh: inhibitors of human PAD4; Q9UM07; recombinant PAD4, RCA probe fluorescence polarization; inhibition, % at 6.36 µM; actives 0.41% (n = 330,000);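 active = percent inhibition above a cutoff equal to the mean of all tested compounds plus 3 SD, cut at about 15% in these data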
SIAE primary: blocks human sialic acid acetylesterase; AID 1053197; SIAE FP-Rh probe binding, fluorescence polarization; Q9HAT2; actives 0.69% (n = 370,000); inhibition, % at 9.66 µM;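 active = inhibition above a cutoff: mean of compounds within the control limits plus 3 SD of those, cut at about 17% in these data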
Target sequence (Q9HAT2 whole entry, looked up): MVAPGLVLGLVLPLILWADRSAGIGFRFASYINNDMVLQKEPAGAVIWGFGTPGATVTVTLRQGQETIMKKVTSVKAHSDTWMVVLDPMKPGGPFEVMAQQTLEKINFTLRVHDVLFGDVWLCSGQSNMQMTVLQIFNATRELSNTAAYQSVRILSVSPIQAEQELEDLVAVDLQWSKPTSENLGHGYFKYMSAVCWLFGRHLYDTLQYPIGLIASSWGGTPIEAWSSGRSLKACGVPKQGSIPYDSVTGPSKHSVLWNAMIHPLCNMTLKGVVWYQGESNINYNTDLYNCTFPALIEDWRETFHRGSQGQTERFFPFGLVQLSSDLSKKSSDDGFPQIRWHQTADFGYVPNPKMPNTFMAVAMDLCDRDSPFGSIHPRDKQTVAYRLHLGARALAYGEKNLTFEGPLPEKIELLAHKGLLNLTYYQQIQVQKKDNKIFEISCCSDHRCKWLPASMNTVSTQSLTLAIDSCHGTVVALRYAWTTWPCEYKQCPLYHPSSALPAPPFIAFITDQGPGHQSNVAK
TCR CD3 inh: blocks the human TCR-CD3 interaction; TAMRA-labeled TCR probe fluorescence, biochemical; inhibition, % at 9.4 µM; actives 0.37% (n = 360,000);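 note: recombinant mutant TCR 2C K166C tagged with TAMRA read by polarization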
HTRA1 inh: inhibitors of human serine peptidase HTRA1; Q92743; recombinant HTRA1, FP-rhodamine activity-based probe, fluorescence polarization; inhibition, % at 5.96 µM; actives 0.5% (n = 340,000); in the data active = inhibition above about 36%
mABHD4 FP: ABHD4 (mouse) inhibition, primary FP screen; Q8VD66; purified mABHD4, FP-Rh probe fluorescence polarization; inhibition, % at 8.92 µM; actives 0.54% (n = 370,000); AID 720543;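 active = inhibition exceeding the mean over every tested compound plus 3 SD, cut at about 30% in these data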
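system = mouse ABHD4 enzyme, wild type | medium = HEPES pH 7.0, NaCl, Pluronic buffer | also added = FP-Rh probe | incubation = Enzyme–compound pre-incubation 45 min, then probe 60 min, both 25 °C | technique = fluorescence polarization, excitation 525 nm, emission 598 nm, BODIPY TMR filters | controls = S159A mutant high control, sample median low control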
PRMT1 inh: blocks human protein arginine methyltransferase 1 | recombinant PRMT1, activity-based probe fluorescence polarization | inhibition, % at 2.79 µM | actives 1.3% (n = 370,000) | AID 652257;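 active = inhibition above about 21% made by adding two undisclosed values, limit read from the data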
BSA TAMRA ctr: counter-screen for TCR-CD3 interaction inhibitors: BSA probe; actives 10% (n = 1,200); inhibition, % at 9.4 µM; shares compounds with TCR CD3 inh; TAMRA-labeled BSA probe fluorescence counterscreen; in the data active = inhibition above about 23%
TCR-CD3 conf: confirmation of human TCR-CD3 interaction inhibitors; shares compounds with TCR CD3 inh; TAMRA-labeled TCR probe fluorescence binding assay; inhibition, % at 9.4 µM; actives 48% (n = 1,200)
Of the large screens only hits and unclear results are named; the others gave an inactive call (follow-up assays come after a bar, where shown). Cut-off read from the data, not from the text of the source, unless noted: active = inhibition above about 19%; inactive = the rest.

C=CCNC(=S)NNC(=O)c1cccn(Cc2ccc(Cl)cc2Cl)c1=O	TCR CD3 inh 19.8 | BSA TAMRA ctr inactive | TCR-CD3 conf inactive
CC(C)(C)OC(=O)NCCc1ccccc1/C=C/S(=O)(=O)NCc1ccccc1	none (no result: PAD4 FP inh, TCR CD3 inh, HTRA1 inh)
COc1ccccc1NS(=O)(=O)c1cc(NC(=O)c2ccc(Cl)nc2)ccc1Cl	TCR CD3 inh 23.2 | BSA TAMRA ctr inactive | TCR-CD3 conf inactive
CCOc1ccccc1NC(=O)C(OC(=O)c1ccc(NC(=O)CC#N)cc1)c1ccccc1 (stereo not given)	TCR CD3 inh 20.3 | BSA TAMRA ctr inactive | TCR-CD3 conf inactive
C[C@@H]1O[C@@H](n2c3ccc(Cl)cc3c3ccc4c5cc(Cl)ccc5[nH]c4c32)[C@H](O)[C@H](O)[C@H]1O	none (no result: PAD4 FP inh, TCR CD3 inh, HTRA1 inh)
CCOc1ccc(-n2c(SCC(=O)Nc3ccc4cn[nH]c4c3)nnc2-c2ccncc2)cc1	none (no result: PAD4 FP inh, TCR CD3 inh, HTRA1 inh)
Cc1ccc(NC(=O)OCCCN2C(=O)CCC23CCC(C)CC3)cc1C (stereo not given)	none (no result: PAD4 FP inh, TCR CD3 inh, HTRA1 inh)
COc1ccc2c(c1)CO[C@H]([C@H](O)CO)[C@H]2/C=C/c1ccccc1	none (no result: PAD4 FP inh, TCR CD3 inh, HTRA1 inh)
CC(=O)NC1C(=O)N=C(SCc2ccccc2)NC1=O (stereo not given)	none
Cc1ccc(NC(=O)CSc2ccc(-c3ccccn3)nn2)c(C)c1	none
N[C@@H](Cc1ccc(O)c(O)c1)C(=O)O	TCR CD3 inh 75 (no result: PAD4 FP inh) | BSA TAMRA ctr inactive | TCR-CD3 conf 32
Cc1ccc(NS(=O)(=O)c2ccc(C(=O)NNC(=O)c3ccccc3O)cc2)cc1	TCR CD3 inh 19.9 | BSA TAMRA ctr inactive | TCR-CD3 conf inactive
CCCC(=O)NNC(=O)c1c(O)c2ccccc2[nH]c1=O	TCR CD3 inh 33.9 | BSA TAMRA ctr inactive | TCR-CD3 conf 28.3
CC(=O)NC(c1ccco1)c1cc(F)c2cccnc2c1O (stereo not given)	none
COc1ccccc1NS(=O)(=O)c1cccc(NC(=O)Nc2cccc(Cl)c2)c1	TCR CD3 inh 36.0 | BSA TAMRA ctr inactive | TCR-CD3 conf inactive
CCC(=O)NC(/C=C/c1ccccc1)c1cc([N+](=O)[O-])c2cccnc2c1O (stereo not given)	none (no result: HTRA1 inh)
COc1ccc(/C(C)=N/NC(=O)c2cccc(S(=O)(=O)N3CCCC3)c2)c(O)c1	TCR CD3 inh 33.6 | BSA TAMRA ctr inactive | TCR-CD3 conf 19.5
COc1ccc(C(=O)c2sc3nc(C)cc(-c4cccs4)c3c2N)cc1	none (no result: PAD4 FP inh)
CCC1=NN(C(=O)c2cccc([N+](=O)[O-])c2)C(O)(c2ccc(C)cc2)C1 (stereo not given)	TCR CD3 inh 30 | BSA TAMRA ctr inactive | TCR-CD3 conf 28
CCOC(=O)[C@@]12CCCC3=C1N(CCC3)C(=O)[C@H]2CC(=O)NCCC(C)C	none (no result: PAD4 FP inh, TCR CD3 inh, HTRA1 inh)
O=C(Nc1ccc(S(=O)(=O)Nc2nccs2)cc1)c1nn(-c2ccccc2)ccc1=O	TCR CD3 inh 19.9 | BSA TAMRA ctr inactive | TCR-CD3 conf 21.6
COC(=O)[C@]12C[C@H](CC(=O)NCc3ccc(C)o3)C(=O)N(CCc3ccc(OC)c(OC)c3)C1=C[C@H](C1CCCC1)O[C@@H]2C	none (no result: PAD4 FP inh, TCR CD3 inh, HTRA1 inh)
CC(C(=O)N1CCCCC1)n1sc2ccccc2c1=O (stereo not given)	TCR CD3 inh 31.4 | BSA TAMRA ctr inactive | TCR-CD3 conf inactive
C=C(C)c1cccc(C(C)(C)NC(=O)NNC(=O)c2ccccc2O)c1	TCR CD3 inh 30.9 | BSA TAMRA ctr inactive | TCR-CD3 conf inactive
CC1SC(=NC(=O)C(C)N2C(=O)c3ccccc3C2=O)NC1=O (stereo not given)	TCR CD3 inh 103.8 | BSA TAMRA ctr inactive | TCR-CD3 conf inactive
COCCCNC(=O)CC(C)c1ccccc1 (stereo not given)	TCR CD3 inh 110.1 | BSA TAMRA ctr inactive | TCR-CD3 conf inactive
C[C@H]1[C@@H](OC(=O)NCCc2c[nH]c3ccccc23)CC[C@@]23CCCN2C(=O)CCC[C@@H]13	none (no result: PAD4 FP inh, TCR CD3 inh, HTRA1 inh)
CCOC(=O)c1c(C)nc(C)c(C(=O)OCC)c1-c1ccccc1	none (no result: SIAE primary, TCR CD3 inh, mABHD4 FP, PRMT1 inh)
Cc1nn2c(-c3cccc(NC(=O)c4ccco4)c3)nnc2c2ccccc12	TCR CD3 inh 20 | BSA TAMRA ctr inactive | TCR-CD3 conf inactive
O=C(O)c1c[nH]c2c([N+](=O)[O-])cccc2c1=O	TCR CD3 inh 23.7 (no result: PAD4 FP inh) | BSA TAMRA ctr inactive | TCR-CD3 conf 22.8
O=C(O)Cc1c[nH]c2ccccc12	none
CCOC(=O)[C@]12CCCC=C1N(Cc1ccc(OC)cc1)C(=O)[C@@H]2CC(=O)NCCCCc1ccccc1	none (no result: PAD4 FP inh, TCR CD3 inh, HTRA1 inh)
COc1cc(O)c2c(c1)OC(c1ccc(O)cc1)CC2=O (stereo not given)	none
COC(=O)[C@]12C[C@H](CC(=O)N3CCSCC3)C(=O)N(Cc3ccco3)C1=C[C@H](C(C)C)O[C@@H]2C1CC1	none (no result: PAD4 FP inh, TCR CD3 inh, HTRA1 inh)
COc1ccc(/C=N/c2c(-c3ccc(OC)cc3)nc3n2CCS3)cc1	none
COC(=O)C1=C(C)N(Cc2ccc(C(F)(F)F)cc2)C(=NCc2ccccc2C(F)(F)F)NC1c1ccccc1C(F)(F)F (stereo not given)	none (no result: PAD4 FP inh, HTRA1 inh)
COC(=O)C1=C(C)NC2=C(C(=O)c3ccccc32)C1c1cccc(OC)c1 (stereo not given)	none
COc1ccc(C(=O)NNC(=S)NC(=O)c2cccc([N+](=O)[O-])c2)cc1	TCR CD3 inh 20.6 | BSA TAMRA ctr inactive | TCR-CD3 conf 28.5
Cc1nc(C)c(-c2csc(Nc3ccc(N)cc3)n2)s1	none
CCOC(=O)[C@]12CCCC3=C1N(CCC3)C(=O)[C@@H](CC(=O)N1CCOCC1)C2	none (no result: PAD4 FP inh, TCR CD3 inh, HTRA1 inh)
CC1=Nc2ccccc2/C1=C/c1nc(-c2ccc(C)s2)oc1O	TCR CD3 inh 19.1 | BSA TAMRA ctr inactive | TCR-CD3 conf inactive
CC(C)NC(=O)NNC(=O)c1nn(-c2ccc(F)cc2)ccc1=O	TCR CD3 inh 20.5 | BSA TAMRA ctr inactive | TCR-CD3 conf inactive
CN(Cc1ccccc1Cl)C(=O)CN1C(=O)C2(OCCCO2)c2ccccc21	none (no result: PAD4 FP inh, TCR CD3 inh, HTRA1 inh)
O=C(O)CCC(=O)c1ccc2c(c1)OCCO2	none
COC(=O)c1cccc(/C=N/NC(N)=S)c1O	TCR CD3 inh 33.8 | BSA TAMRA ctr inactive | TCR-CD3 conf inactive
CCN(CC)S(=O)(=O)c1ccc(NC(=O)C2c3ccccc3Oc3ccccc32)cc1	TCR CD3 inh 45 | BSA TAMRA ctr inactive | TCR-CD3 conf inactive
Cc1ccc(-c2[nH]c3cc(C(=O)NCCCn4ccnc4)ccc3c(=O)c2O)cc1	SIAE primary 17.8, TCR CD3 inh 41.0 | BSA TAMRA ctr inactive | TCR-CD3 conf 49.3
